Measured values taken from ChEMBL document CHEMBL1140069, “In vitro antifungal activity of polyfunctionalized 2-(hetero)arylquinolines prepared through imino Diels-Alder reactions” (2008).
≈ marks a conversion by molar mass, not a printed value.

Key:
Format in all cases: functional
Aspergillus flavus = test: Antifungal activity against Aspergillus flavus ATCC 9170 after 48 hrs by broth microdilution technique; conditions: ATCC 9170, 48 h
How it was run: (§1)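 CLSI broth microdilution: M-27 A2 for yeasts and M-38 A for filamentous fungi. Medium is RPMI-1640 buffered to pH 7.0 with MOPS. Compound is diluted twofold from 250 to 0.98, final DMSO ≤2%. Inoculum is 1–5 × 10³ CFU/mL. Plates are incubated at 35 °C in a moist, dark chamber and read visually at 48 h. MIC100 is the lowest concentration giving total growth inhibition versus drug-free control.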

Aspergillus niger = test: Antifungal activity against Aspergillus niger ATCC 9029 after 48 hrs by broth microdilution technique; conditions: ATCC 9029, 48 h; how it was run: as §1
Cryptococcus neoformans [1] = test: Antimicrobial activity against Cryptococcus neoformans IM 972724 isolate at 6.25 ug/ml after 48 hrs
How it was run: (§2)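 Clinical Cryptococcus isolates kept on Sabouraud-dextrose agar slopes; inoculum 1–5 × 10³ CFU/mL. Quinoline DMSO stocks were diluted in RPMI-1640 to final 100–6.25 µg/mL, with DMSO ≤2%. An equal volume of inoculum was added (200 µL per well). Run in triplicate.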

Cryptococcus neoformans [2] = test: Antimicrobial activity against Cryptococcus neoformans ATCC 32264 at 50 ug/ml after 48 hrs; conditions: ATCC 32264, 48 h
How it was run: (§3)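 Percent growth inhibition in 96-well microplates. Compound stocks in DMSO (≤2%) were diluted in RPMI-1640 to final 100–6.25 µg/mL, and 100 µL inoculum was added (final 200 µL). Controls were a growth well (inoculum with matching DMSO, no compound) and a sterility well (no inoculum). Inhibition was calculated against growth and sterility wells.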

Cryptococcus neoformans [3] = test: Antimicrobial activity against Cryptococcus neoformans IM 972724 isolate at 50 ug/ml after 48 hrs; how it was run: as §2
Cryptococcus neoformans [4] = test: Antimicrobial activity against Cryptococcus neoformans IM 972724 isolate at 12.5 ug/ml after 48 hrs; how it was run: as §2
Cryptococcus neoformans [5] = test: Antimicrobial activity against Cryptococcus neoformans IM 042074 isolate at 100 ug/ml after 48 hrs; how it was run: as §3
Cryptococcus neoformans [6] = test: Antimicrobial activity against Cryptococcus neoformans IM 042074 isolate at 25 ug/ml after 48 hrs; how it was run: as §3
Cryptococcus neoformans [7] = test: Antimicrobial activity against Cryptococcus neoformans IM 042074 isolate at 6.25 ug/ml after 48 hrs; how it was run: as §3
Cryptococcus neoformans [8] = test: Antimicrobial activity against Cryptococcus neoformans IM 983036 isolate at 100 ug/ml after 48 hrs; how it was run: as §2
Cryptococcus neoformans [9] = test: Antimicrobial activity against Cryptococcus neoformans IM 983036 isolate at 50 ug/ml after 48 hrs; how it was run: as §2
Cryptococcus neoformans [10] = test: Antimicrobial activity against Cryptococcus neoformans IM 983036 isolate at 25 ug/ml after 48 hrs; how it was run: as §2
Cryptococcus neoformans [11] = test: Antimicrobial activity against Cryptococcus neoformans IM 983036 isolate at 12.5 ug/ml after 48 hrs; how it was run: as §2
Cryptococcus neoformans [12] = test: Antimicrobial activity against Cryptococcus neoformans IM 983036 isolate at 6.25 ug/ml after 48 hrs; how it was run: as §2
Cryptococcus neoformans [13] = test: Antimicrobial activity against Cryptococcus neoformans IM 00319 isolate at 12.5 ug/ml after 48 hrs; how it was run: as §3
Cryptococcus neoformans [14] = test: Antimicrobial activity against Cryptococcus neoformans IM 00319 isolate at 6.25 ug/ml after 48 hrs; how it was run: as §3
Cryptococcus neoformans [15] = test: Antimicrobial activity against Cryptococcus neoformans IM 972751 isolate at 100 ug/ml after 48 hrs; how it was run: as §2
Cryptococcus neoformans [16] = test: Antimicrobial activity against Cryptococcus neoformans IM 972751 isolate at 12.5 ug/ml after 48 hrs; how it was run: as §2
Cryptococcus neoformans [17] = test: Antimicrobial activity against Cryptococcus neoformans IM 031631 isolate at 50 ug/ml after 48 hrs; how it was run: as §3
Cryptococcus neoformans [18] = test: Antimicrobial activity against Cryptococcus neoformans IM 031631 isolate at 25 ug/ml after 48 hrs; how it was run: as §3
Cryptococcus neoformans [19] = test: Antimicrobial activity against Cryptococcus neoformans IM 031631 isolate at 6.25 ug/ml after 48 hrs; how it was run: as §3
Cryptococcus neoformans [20] = test: Antimicrobial activity against Cryptococcus neoformans ATCC 32264 at 25 ug/ml after 48 hrs; conditions: ATCC 32264, 48 h; how it was run: as §3
Cryptococcus neoformans [21] = test: Antimicrobial activity against Cryptococcus neoformans IM 983040 isolate at 100 ug/ml after 48 hrs; how it was run: as §2
Cryptococcus neoformans [22] = test: Antimicrobial activity against Cryptococcus neoformans IM 983040 isolate at 12.5 ug/ml after 48 hrs; how it was run: as §2
Candida albicans [23] = test: Antifungal activity against Candida albicans ATCC 10231 after 48 hrs by broth microdilution technique; conditions: ATCC 10231, 48 h; how it was run: as §1
Saccharomyces cerevisiae = test: Antifungal activity against Saccharomyces cerevisiae ATCC 9763 after 48 hrs by broth microdilution technique; conditions: ATCC 9763, 48 h; how it was run: as §1
Candida albicans [24] = test: Antimicrobial activity against Candida albicans C126 isolate at 50 ug/ml after 24 hrs
How it was run: (§4)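 Growth-inhibition microplate test. Strains are grown on Sabouraud-chloramphenicol agar for 48 h at 30 °C, and inoculum is added to RPMI-1640 containing compound at a final 100–6.25, with DMSO ≤2%. Each strain has a growth control (same DMSO, no compound) and a sterility control.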

Candida albicans [25] = test: Antimicrobial activity against Candida albicans C126 isolate at 6.25 ug/ml after 24 hrs; how it was run: as §4
Candida albicans [26] = test: Antimicrobial activity against Candida albicans C127 isolate at 100 ug/ml after 24 hrs; conditions: C127, 24 h; how it was run: as §4
Candida albicans [27] = test: Antimicrobial activity against Candida albicans C127 isolate at 6.25 ug/ml after 24 hrs; conditions: C127, 24 h; how it was run: as §4
Candida albicans [28] = test: Antimicrobial activity against Candida albicans C128 isolate at 50 ug/ml after 24 hrs; how it was run: as §4
Candida albicans [29] = test: Antimicrobial activity against Candida albicans C128 isolate at 6.25 ug/ml after 24 hrs; how it was run: as §4
Candida albicans [30] = test: Antimicrobial activity against Candida albicans C130 isolate at 100 ug/ml after 24 hrs; how it was run: as §4
Candida albicans [31] = test: Antimicrobial activity against Candida albicans C130 isolate at 50 ug/ml after 24 hrs; how it was run: as §4
Candida albicans [32] = test: Antimicrobial activity against Candida albicans C130 isolate at 12.5 ug/ml after 24 hrs; how it was run: as §4
Nakaseomyces glabratus [33] = test: Antimicrobial activity against Candida glabrata C115 isolate at 100 ug/ml after 24 hrs; how it was run: as §4
Nakaseomyces glabratus [34] = test: Antimicrobial activity against Candida glabrata C115 isolate at 50 ug/ml after 24 hrs; how it was run: as §3
Nakaseomyces glabratus [35] = test: Antimicrobial activity against Candida glabrata C115 isolate at 6.25 ug/ml after 24 hrs; how it was run: as §3
Candida tropicalis [36] = test: Antimicrobial activity against Candida tropicalis C131 isolate at 100 ug/ml after 24 hrs; how it was run: as §3
Candida tropicalis [37] = test: Antimicrobial activity against Candida tropicalis C131 isolate at 50 ug/ml after 24 hrs; how it was run: as §3
Candida tropicalis [38] = test: Antimicrobial activity against Candida tropicalis C131 isolate at 25 ug/ml after 24 hrs; how it was run: as §3
Candida tropicalis [39] = test: Antimicrobial activity against Candida tropicalis C131 isolate at 12.5 ug/ml after 24 hrs; how it was run: as §3
Candida tropicalis [40] = test: Antimicrobial activity against Candida tropicalis C131 isolate at 6.25 ug/ml after 24 hrs; how it was run: as §3
Candida parapsilosis = test: Antimicrobial activity against Candida parapsilosis C124 isolate at 25 ug/ml after 24 hrs; conditions: Lodderomyces parapsilosis; how it was run: as §3

In the case of `c1ccc(-c2ccc3ccccc3n2)cc1` [2-PHENYLQUINOLINE], the MIC (Aspergillus flavus) is reported as > 250 µg/mL, the MIC (Aspergillus niger) is reported as > 250 µg/mL and the inhibition at 6.25 µg/mL (Cryptococcus neoformans [1]) is reported as 0%. For the same compound, the inhibition at 50 µg/mL (Cryptococcus neoformans [2]) was 100%, the inhibition at 50 µg/mL (Cryptococcus neoformans [3]) was 87% and the inhibition at 12.5 µg/mL (Cryptococcus neoformans [4]) was 13%. It also gave an inhibition at 100 µg/mL (Cryptococcus neoformans [5]) of 84%, an inhibition at 25 µg/mL (Cryptococcus neoformans [6]) of 33% and an inhibition at 6.25 µg/mL (Cryptococcus neoformans [7]) of 0%. For the same compound, the inhibition at 100 µg/mL (Cryptococcus neoformans [8]) was 32%, the inhibition at 50 µg/mL (Cryptococcus neoformans [9]) was 12% and the inhibition at 25 µg/mL (Cryptococcus neoformans [10]) was 0%. The inhibition at 12.5 µg/mL (Cryptococcus neoformans [11]) was 0%, the inhibition at 6.25 µg/mL (Cryptococcus neoformans [12]) was 0% and the inhibition at 12.5 µg/mL (Cryptococcus neoformans [13]) was 0%. The inhibition at 6.25 µg/mL (Cryptococcus neoformans [14]) was 0%, the inhibition at 100 µg/mL (Cryptococcus neoformans [15]) was 83% and the inhibition at 12.5 µg/mL (Cryptococcus neoformans [16]) was 0%. The inhibition at 50 µg/mL (Cryptococcus neoformans [17]) was 34%, the inhibition at 25 µg/mL (Cryptococcus neoformans [18]) was 15% and the inhibition at 6.25 µg/mL (Cryptococcus neoformans [19]) was 0%. The inhibition at 25 µg/mL (Cryptococcus neoformans [20]) was 77%, the inhibition at 100 µg/mL (Cryptococcus neoformans [21]) was 50% and the inhibition at 12.5 µg/mL (Cryptococcus neoformans [22]) was 4%. For the same compound, the MIC (Candida albicans [23]) was 250 µg/mL (≈ 1220 µM) and the MIC (Saccharomyces cerevisiae) was 125 µg/mL (≈ 609 µM).

Work on `Cc1cc(-c2ccncc2)nc2ccccc12` yielded an MIC (Aspergillus flavus) of 100 µg/mL (≈ 454 µM), an MIC (Aspergillus niger) of 200 µg/mL (≈ 908 µM) and an inhibition at 50 µg/mL (Candida albicans [24]) of 32%. It also gave an inhibition at 6.25 µg/mL (Candida albicans [25]) of 0%, an inhibition at 100 µg/mL (Candida albicans [26]) of 80% and an inhibition at 6.25 µg/mL (Candida albicans [27]) of 0%. It also gave an inhibition at 50 µg/mL (Candida albicans [28]) of 15%, an inhibition at 6.25 µg/mL (Candida albicans [29]) of 0% and an inhibition at 6.25 µg/mL (Cryptococcus neoformans [1]) of 0%. For the same compound, the inhibition at 100 µg/mL (Candida albicans [30]) was 84%, the inhibition at 50 µg/mL (Candida albicans [31]) was 84% and the inhibition at 12.5 µg/mL (Candida albicans [32]) was 2%. The inhibition at 100 µg/mL (Nakaseomyces glabratus [33]) was 75%, the inhibition at 50 µg/mL (Nakaseomyces glabratus [34]) was 4% and the inhibition at 6.25 µg/mL (Nakaseomyces glabratus [35]) was 0%. It also gave an inhibition at 100 µg/mL (Candida tropicalis [36]) of 100%, an inhibition at 50 µg/mL (Candida tropicalis [37]) of 75% and an inhibition at 25 µg/mL (Candida tropicalis [38]) of 60%. The inhibition at 12.5 µg/mL (Candida tropicalis [39]) was 54%, the inhibition at 6.25 µg/mL (Candida tropicalis [40]) was 22% and the inhibition at 25 µg/mL (Candida parapsilosis) was 0%. The inhibition at 50 µg/mL (Cryptococcus neoformans [2]) was 100%, the inhibition at 50 µg/mL (Cryptococcus neoformans [3]) was 23% and the inhibition at 12.5 µg/mL (Cryptococcus neoformans [4]) was 0%. For the same compound, the inhibition at 100 µg/mL (Cryptococcus neoformans [5]) was 92%, the inhibition at 25 µg/mL (Cryptococcus neoformans [6]) was 87% and the inhibition at 6.25 µg/mL (Cryptococcus neoformans [7]) was 68%. For the same compound, the inhibition at 100 µg/mL (Cryptococcus neoformans [8]) was 79%, the inhibition at 50 µg/mL (Cryptococcus neoformans [9]) was 69% and the inhibition at 25 µg/mL (Cryptococcus neoformans [10]) was 45%. For the same compound, the inhibition at 12.5 µg/mL (Cryptococcus neoformans [11]) was 20%, the inhibition at 6.25 µg/mL (Cryptococcus neoformans [12]) was 0% and the inhibition at 12.5 µg/mL (Cryptococcus neoformans [13]) was 32%. The inhibition at 6.25 µg/mL (Cryptococcus neoformans [14]) was 12%, the inhibition at 100 µg/mL (Cryptococcus neoformans [15]) was 98% and the inhibition at 12.5 µg/mL (Cryptococcus neoformans [16]) was 0%. It also gave an inhibition at 50 µg/mL (Cryptococcus neoformans [17]) of 75%, an inhibition at 25 µg/mL (Cryptococcus neoformans [18]) of 57% and an inhibition at 6.25 µg/mL (Cryptococcus neoformans [19]) of 12%. It also gave an inhibition at 25 µg/mL (Cryptococcus neoformans [20]) of 100%, an inhibition at 100 µg/mL (Cryptococcus neoformans [21]) of 45% and an inhibition at 12.5 µg/mL (Cryptococcus neoformans [22]) of 0%. It also gave an MIC (Candida albicans [23]) of 100 µg/mL (≈ 454 µM) and an MIC (Saccharomyces cerevisiae) of 50 µg/mL (≈ 227 µM).
